Some of the results follow. Active and inactive are the calls of the source.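 Rule for the calls, unless noted: active = mean duplicate activation above the buffer control mean plus 5 SD of those controls; inactive = the rest.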
Columns and labels:
[1] = target: T1, Potassium voltage-gated channel subfamily E member 1 (Homo sapiens) + Potassium voltage-gated channel subfamily KQT member 1 (Homo sapiens) (UniProt P15382+P51787); assay: KCNQ1/KCNE1 complex potentiators, confirmation, selectivity assay for KCNQ1 potentiator project, thallium flux, CHO-K1 KCNQ1/E1 cells (AID 493186); settings: FluxOR thallium flux, at 10 µM; hits give high values;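 for activation: 0% = assay buffer control and 100% = R-L3 activator control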
Outline: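 system = KCNQ1/E1-expressing stable CHO-K1 cell line | doses = single compound concentration per well | times = dye 90 min, compound 20 min, room temperature | measured by = FluxOR Tl+ flux fluorescence, kinetic read | evaluation = fluorescence rise relative to baseline, as percent of R-L3 response above buffer | controls = buffer and R-L3 | replicates = duplicate wells per compound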

[2] = thallium flux effects in parental CHO cells, counter-screen for KCNQ1 inhibitor project, cell-based, Tl flux (AID 588366;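 active = mean of duplicate thallium-flux fluorescence ratios in parental host cells more than 5 SD below the buffer control mean, cut at about 0.38 in these data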;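 note: ratio is peak minus minimum fluorescence divided by baseline fluorescence; actives read low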); settings: parental CHO-K1, FluxOR thallium flux fluorescence ratio; at 10 µM; hits give low values; zero means no signal rise above baseline
Outline: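 System: parental CHO-K1 cells lacking KCNQ1 channel expression. Probe or stimulus: depolarizing K2SO4 plus Tl2SO4 stimulus, each 12.5 mM in 5x stock. Times: 90 min dye load, 20 min compound, room temperature. Measured by: real-time thallium-sensitive FluxOR dye fluorescence reading. Read-out: baseline-normalized fluorescence amplitude ratio, averaged over duplicates. Repeats: duplicates.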

[3] = target: Potassium voltage-gated channel subfamily KQT member 2 (Rattus norvegicus) (UniProt O88943); assay: KCNQ2 channel inhibition, selectivity assay for KCNQ1 inhibitor project, cell-based (AID 651746;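 active = mean percent inhibition of the KCNQ2 thallium signal more than 5 SD above the buffer-only control wells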); settings: KCNQ2 cells, FluxOR thallium flux fluorescence, at 10 µM; hits give high values
[4] = target: T1, Potassium voltage-gated channel subfamily E member 1 (Homo sapiens) + Potassium voltage-gated channel subfamily KQT member 1 (Homo sapiens); assay: KCNQ1/KCNE1 channel inhibition, selectivity assay for KCNQ1 inhibitor project, CHO-K1 cells, thallium flux, FluxOR (AID 652147;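 active = mean percent inhibition of duplicate wells above the buffer-only control mean plus 3 SD of those controls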); settings: FluxOR thallium flux fluorescence, at 10 µM; hits give high values
Outline: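 Test system: cells expressing KCNQ1/KCNE1 channels; Probe or stimulus: Tl2SO4 plus K2SO4 stimulus, each 12.5 mM in 5x stock; Times: 20 min compound pre-incubation at room temperature; Technique: kinetic FluxOR thallium-sensitive fluorescence, 1 Hz sampling, 150 s post-stimulus.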

T1 sequence (P51787 whole entry, looked up): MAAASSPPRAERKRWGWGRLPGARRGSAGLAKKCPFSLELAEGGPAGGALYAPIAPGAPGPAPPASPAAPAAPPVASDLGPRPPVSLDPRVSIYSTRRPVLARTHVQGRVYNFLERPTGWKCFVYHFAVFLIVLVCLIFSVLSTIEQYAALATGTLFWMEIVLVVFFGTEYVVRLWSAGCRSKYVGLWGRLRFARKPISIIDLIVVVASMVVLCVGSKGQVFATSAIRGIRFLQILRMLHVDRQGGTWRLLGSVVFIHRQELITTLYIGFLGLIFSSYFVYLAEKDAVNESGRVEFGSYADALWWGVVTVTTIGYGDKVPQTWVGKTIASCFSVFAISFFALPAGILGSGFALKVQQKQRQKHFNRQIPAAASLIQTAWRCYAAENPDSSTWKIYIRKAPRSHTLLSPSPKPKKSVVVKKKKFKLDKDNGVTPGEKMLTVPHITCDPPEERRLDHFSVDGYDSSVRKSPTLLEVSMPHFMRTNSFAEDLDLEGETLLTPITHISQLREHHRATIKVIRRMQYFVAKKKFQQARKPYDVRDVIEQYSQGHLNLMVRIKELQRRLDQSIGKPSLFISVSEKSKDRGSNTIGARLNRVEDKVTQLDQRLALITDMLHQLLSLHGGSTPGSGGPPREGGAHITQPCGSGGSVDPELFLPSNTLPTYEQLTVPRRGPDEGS
Chain of Potassium voltage-gated channel subfamily KQT member 2 (Rattus norvegicus) (O88943 whole entry, looked up): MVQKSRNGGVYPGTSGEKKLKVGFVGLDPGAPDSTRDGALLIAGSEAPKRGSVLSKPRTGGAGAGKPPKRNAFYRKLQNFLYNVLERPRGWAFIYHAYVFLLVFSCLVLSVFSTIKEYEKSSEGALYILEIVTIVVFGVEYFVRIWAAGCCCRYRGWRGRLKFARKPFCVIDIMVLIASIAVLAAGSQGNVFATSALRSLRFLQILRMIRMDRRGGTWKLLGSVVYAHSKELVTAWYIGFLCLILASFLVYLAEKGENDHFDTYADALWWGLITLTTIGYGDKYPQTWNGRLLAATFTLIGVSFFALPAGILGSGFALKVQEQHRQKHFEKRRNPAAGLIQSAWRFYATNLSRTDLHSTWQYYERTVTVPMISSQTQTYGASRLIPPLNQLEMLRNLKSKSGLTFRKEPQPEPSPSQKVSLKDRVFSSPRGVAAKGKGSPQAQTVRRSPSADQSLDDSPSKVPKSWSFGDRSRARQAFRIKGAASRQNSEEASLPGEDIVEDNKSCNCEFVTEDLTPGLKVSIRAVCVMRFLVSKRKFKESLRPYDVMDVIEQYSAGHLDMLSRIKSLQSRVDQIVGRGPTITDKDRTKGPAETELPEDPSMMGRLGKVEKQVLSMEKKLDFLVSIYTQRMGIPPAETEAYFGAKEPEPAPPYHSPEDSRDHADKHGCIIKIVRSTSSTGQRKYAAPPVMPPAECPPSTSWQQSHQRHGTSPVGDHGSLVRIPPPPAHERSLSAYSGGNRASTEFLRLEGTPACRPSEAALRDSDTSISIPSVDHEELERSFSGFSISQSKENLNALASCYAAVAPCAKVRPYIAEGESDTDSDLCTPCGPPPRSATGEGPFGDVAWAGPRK

Cc1cccc(C(=O)NNC(=S)NC(=O)c2ccccc2)c1
activation [1]: 46.6% (active)

CCN1/C(=C\c2ccc3ccccc3[n+]2CC)Sc2cc(C)ccc21
fluorescence ratio (Tl flux) [2]: 0.043 (active)
outcome [3]: inactive
outcome [4]: inactive

Cc1ccc(OCC(=O)NNC(=S)NC(=O)C(C)(C)C)c(Br)c1
outcome [1]: inactive

CC(Oc1ccc(Cl)cc1)C(=O)NNC(=S)NC(=O)c1ccco1 (configuration not stated)
activation [1]: 13.8% (active)

COc1ccc(C(=O)NNC(=S)NC(=O)c2ccccc2)cc1
activation [1]: 20.5% (active)

CC(C)(C)C(=O)NC(=S)NNC(=O)C(c1ccccc1)c1ccccc1
outcome [1]: inactive

Cc1ccccc1C(=O)NNC(=S)NC(=O)c1ccc(Cl)cc1Cl
activation [1]: 19.9% (active)

Cc1cccc(C(=O)NC(=S)NNC(=O)c2ccccc2Cl)c1
outcome [1]: inactive

Cc1onc(-c2ccccc2)c1C(=O)NNC(=S)NC(=O)c1ccc(F)cc1
outcome [1]: inactive

COc1ccc(C(=O)NC(=S)NNC(=O)c2cccc(C)c2)cc1
activation [1]: 31.9% (active)

CC1CN(C(=O)c2ccc(NS(=O)(=O)c3ccc(C(C)(C)C)cc3)cc2)CC(C)O1 (configuration not stated)
outcome [1]: inactive

CCCCC(=O)NNC(=S)NC(=O)C(c1ccccc1)c1ccccc1
outcome [1]: inactive

Cc1onc(-c2ccccc2)c1C(=O)NNC(=S)NC(=O)c1ccc(Br)cc1
outcome [1]: inactive

Cc1onc(-c2ccccc2)c1C(=O)NNC(=S)NC(=O)c1ccc(Cl)cc1Cl
outcome [1]: inactive

NC(=Nc1ccccc1)Nc1ccccc1
outcome [1]: inactive
